Data: PMC9436332 (Proceedings of the National Academy of Sciences of the …, 2022)
“Also recorded” adds a separate entry of the source.

Experiments:
WT-SARM1 [1] = experiment: Gel-ABPP, in vitro treatment, WT-SARM1 recombinantly expressed in HEK293T cells; format: binding, human; conditions: 1 h; for effect of metabolite on MY-13B engagement of SARM1: 0.125-1 mM, MY-13B 20 µM
rat DRG neurons = format: cell-based; conditions: 48 h
[2] = system: quantified cysteines in the human proteome (22Rv1 cells); experiment: Cysteine-directed MS-ABPP; format: binding; conditions: 20 µM, 3 h, in situ; 22Rv1 and Ramos
In short: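 22Rv1 cells were plated at 15 million cells per 15-cm dish and treated the next day. Ramos cells were adjusted to 3 × 10⁶ cells/mL and rested 30 min before treatment. Cells got 20 μM test compound in situ for 3 h, then were washed in cold DPBS and frozen. Cells were probe-sonicated in cold PBS, and 2 mg/mL lysate was labelled with IA-DTB (10 mM DMSO stock) for 1 h at room temperature in the dark. Cysteines were quantified by LC-MS/MS/MS against DMSO.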

mouse DRG neurons = experiment: Vacor-induced neurite degeneration in mouse DRG neurons; format: cell-based; conditions: for Degeneration Index (%): +50 μM Vacor alone
endogenous SARM1 = target: T1, endogenous SARM1 (Homo sapiens, UniProt Q6SZW1); format: cell-based; conditions: SH-SY5Y cells, vacor 50 µM, 0-8 h
T1 sequence (Q6SZW1 28-724): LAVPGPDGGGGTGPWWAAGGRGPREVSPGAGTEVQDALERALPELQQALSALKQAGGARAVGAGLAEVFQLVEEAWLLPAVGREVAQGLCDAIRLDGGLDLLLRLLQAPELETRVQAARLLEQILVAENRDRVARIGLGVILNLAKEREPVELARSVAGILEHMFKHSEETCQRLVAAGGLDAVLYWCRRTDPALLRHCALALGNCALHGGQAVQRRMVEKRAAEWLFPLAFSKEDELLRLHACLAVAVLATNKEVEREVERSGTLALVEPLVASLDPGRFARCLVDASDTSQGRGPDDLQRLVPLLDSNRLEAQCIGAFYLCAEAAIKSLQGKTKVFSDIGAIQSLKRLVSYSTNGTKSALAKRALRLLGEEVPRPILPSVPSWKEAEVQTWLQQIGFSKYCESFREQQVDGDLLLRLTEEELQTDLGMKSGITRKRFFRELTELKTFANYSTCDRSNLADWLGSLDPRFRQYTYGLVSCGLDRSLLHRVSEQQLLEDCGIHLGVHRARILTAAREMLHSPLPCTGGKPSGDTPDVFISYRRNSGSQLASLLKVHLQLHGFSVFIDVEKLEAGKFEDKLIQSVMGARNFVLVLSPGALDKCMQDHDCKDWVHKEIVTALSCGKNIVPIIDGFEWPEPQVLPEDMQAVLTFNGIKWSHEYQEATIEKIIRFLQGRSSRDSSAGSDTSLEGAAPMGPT
In short: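 SH-SY5Y cells were pretreated in situ with compound for 3 h (0.1% DMSO), then given 50 μM vacor for 4 h. Pellets were resuspended in DPBS and quenched with cold methanol:acetonitrile (1:1) containing 100 pmol 8-Br-cADPR internal standard. Extraction used three freeze/sonication cycles, −20 °C for 1 h, centrifugation, drying and resuspension. cADPR was measured by LC-MS/MS, normalized to total protein; mean ± SEM of three independent experiments.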

SARM1-C311A = experiment: Gel-ABPP, in situ, SARM1-C311A mutant expressed in HEK293T cells; format: binding, human; conditions: 20 µM, 1 h
In short: (§1)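 N-terminally FLAG-tagged human SARM1 (WT or C311A) was transiently expressed in HEK293T cells and treated 48 h post-transfection. Cells got either alkyne probe alone (20 μM, 1 h, in situ) or 3 h compound pretreatment followed by probe. Lysates (ice-cold DPBS with protease inhibitors, 1.0 mg/mL) underwent 1 h CuAAC with rhodamine-azide/TCEP/TBTA/CuSO₄. Analysis was SDS-PAGE in-gel fluorescence with background-subtracted band intensities; IC₅₀ by four-parameter fit; three independent experiments.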

mouse SARM1 = experiment: Gel-ABPP, in situ, mouse SARM1 recombinantly expressed in HEK293T cells; format: binding; conditions: 20 µM, 1 h, compared with human SARM1
WT-SARM1 [3] = experiment: Gel-ABPP, in situ, WT-SARM1 recombinantly expressed in HEK293T cells; format: binding, human; conditions: 1 h
In short: as §1

SARM1 = conditions: cited from earlier work

NC(=O)c1ccc[n+]([C@@H]2O[C@H](COP(=O)([O-])OP(=O)(O)OC[C@H]3O[C@@H](n4cnc5c(N)ncnc54)[C@H](O)[C@@H]3O)[C@@H](O)[C@H]2O)c1 [NAD^+, nicotinamide adenine dinucleotide, reference compound]
effect of metabolite on MY-13B engagement of SARM1 (WT-SARM1 [1]): neither metabolite affected MY-13B engagement

C=CC(=O)N1[C@@H](c2ccc3c(c2)OCO3)c2[nH]c3ccccc3c2C[C@H]1C(=O)NC [MY-9A]
prevention of vincristine-induced neurite degeneration (rat DRG neurons; 40 nM vincristine): weak activity | off-target cysteines also engaged by the SARM1-inactive enantiomers [2]: DCTN4_C258, KEAP1_C151, PTGES2_C110, and UBR1_C1603 | blockade of vacor-induced neurite degeneration (mouse DRG neurons; 1–20 µM, vacor 50 µM, over 48 h): ineffective

CC[C@]1(O)C[C@H]2CN(CCc3c([nH]c4ccccc34)[C@@](C(=O)OC)(c3cc4c(cc3OC)N(C=O)[C@H]3[C@@](O)(C(=O)OC)[C@H](OC(C)=O)[C@]5(CC)C=CCN6CC[C@]43[C@@H]65)C2)C1 [vincristine, reference compound]
induction of neurite degeneration (rat DRG neurons; vincristine 40 nM): robust neurite degeneration

O=C(NCc1cccnc1)Nc1ccc([N+](=O)[O-])cc1 [vacor]
induction of cADPR production (endogenous SARM1): robust, time-dependent production of cADPR | Degeneration Index (%) (mouse DRG neurons; 8 h): ~60% | Degeneration Index (%) (mouse DRG neurons; 24 h): full degeneration

C#CCNC(=O)[C@H]1Cc2c([nH]c3ccccc23)[C@@H](c2ccc3c(c2)OCO3)N1C(=O)C=C [MY-13B]
reactivity of alkyne probe with SARM1-C311A (gel-ABPP) (SARM1-C311A): very low reactivity | reactivity of alkyne probe with SARM1 in vitro (WT-SARM1 [1]; 20 µM): stereoselective reactivity; also recorded: maintained stereoselective engagement | labeling of recombinant mouse SARM1 by alkyne probe (mouse SARM1): lower extent of labeling | reactivity of alkyne probe with WT-SARM1 (gel-ABPP) (WT-SARM1 [3]; 20 µM): reacted strongly

COC(=O)c1c(C)nc(C)c(C(=O)OCC(C)C)c1-c1ccccc1N=O [dHNN, dehydronitrosonisoldipine, reference compound]
effect of C311 mutagenesis on inhibitory activity (SARM1): only modestly impaired (∼twofold) | engagement of SARM1_C311 (effect on MY-13B reactivity) (WT-SARM1 [3]; 5–50 µM, 3 h pretreatment, MY-13B 20 µM): did not observe substantial alterations in MY-13B reactivity

C#CCNC(=O)[C@@H]1Cc2c([nH]c3ccccc23)[C@H](c2ccc3c(c2)OCO3)N1C(=O)C=C [MY-13A]
reactivity of alkyne probe with SARM1-C311A (gel-ABPP) (SARM1-C311A): very low reactivity

NC(=O)c1ccc[n+]([C@@H]2O[C@H](COP(=O)([O-])O)[C@@H](O)[C@H]2O)c1 [NMN, nicotinamide mononucleotide, reference compound]
effect of metabolite on MY-13B engagement of SARM1 (WT-SARM1 [1]): neither metabolite affected MY-13B engagement
